In PMC5405180 (EBioMedicine, 2017):
Each block holds one compound with its values, some of them ahead of it. Where a SMILES comes first, the peptide text is derived from it. The star is where a group is joined. Cbz = O=C(OCc1ccccc1)*

Experiments:
NFAT5 [1] = test: NFAT5-dependent GFP reporter assay; format: cell-based, murine; conditions: for IC50: Mus musculus, RAW264.7, read-out: IC50, NFAT5-dependent reporter activity
How it was run: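 Cells were stimulated with LPS (1 μg/ml) for 20 h alongside graded test compound or BBR. GFP was read by flow cytometry and expressed as % ΔMFI = (treated MFI − untreated MFI) × 100 / untreated MFI.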

CREB = CREB promoter reporter assay; format: cell-based; conditions: 1 µM test compound
NFAT5 [2] = test: LPS-induced NFAT5 expression and nuclear translocation; format: cell-based, murine
RAW 264.7 cells = test: NO production; format: cell-based, murine; conditions: RAW 264.7, LPS 1 μg/ml 24 h, Griess assay
How it was run: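 RAW 264.7 macrophages were kept in RPMI 1640 with 10% FBS. Cells were preincubated for 1 h with graded test compound, then stimulated with LPS (1 μg/ml) for 24 h. Supernatant was mixed with an equal volume of Griess reagent for 15 min at room temperature to give nitrite. Three independent experiments, each in triplicate, mean ± SD.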

[3] = test system: mice with collagen-induced arthritis (CIA); test: Collagen-induced arthritis; format: in vivo
ROS = ROS production by flow cytometry; format: cell-based, murine; conditions: RAW 264.7, LPS 1 µg/ml, KRN2 0.8 µM
ELK = ELK promoter reporter assay; format: cell-based; conditions: 1 µM test compound
RAW 264.7 macrophages = test: Pro-inflammatory NFAT5 target gene expression in LPS-stimulated RAW 264.7; format: cell-based, murine
[4] = target: NF-κB p65 binding to Nfat5 promoter 1 (Homo sapiens, UniProt Q04206); test: Electrophoretic mobility shift assay; conditions: recombinant p65 400 ng; KRN2 5, 20, 50 μM; MG132 20 μM
Chain of NF-κB p65 binding to Nfat5 promoter 1 (Q04206 whole entry): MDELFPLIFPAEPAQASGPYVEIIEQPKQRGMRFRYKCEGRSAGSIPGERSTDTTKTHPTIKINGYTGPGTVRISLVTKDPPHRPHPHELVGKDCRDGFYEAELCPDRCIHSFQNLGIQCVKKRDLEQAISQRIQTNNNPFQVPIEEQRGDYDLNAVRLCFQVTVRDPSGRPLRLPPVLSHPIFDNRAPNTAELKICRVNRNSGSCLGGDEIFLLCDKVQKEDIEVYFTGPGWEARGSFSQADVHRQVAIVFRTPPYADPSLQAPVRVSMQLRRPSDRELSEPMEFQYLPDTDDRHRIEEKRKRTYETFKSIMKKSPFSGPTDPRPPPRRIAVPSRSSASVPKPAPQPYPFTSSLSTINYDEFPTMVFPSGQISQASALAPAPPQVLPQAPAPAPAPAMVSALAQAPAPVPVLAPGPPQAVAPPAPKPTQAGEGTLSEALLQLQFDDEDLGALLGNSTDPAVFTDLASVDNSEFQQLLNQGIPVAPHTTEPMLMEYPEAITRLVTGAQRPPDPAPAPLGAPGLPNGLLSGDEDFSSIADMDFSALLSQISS

NFAT5 promoter = test: Nfat5 promoter GFP reporter assay; format: cell-based, murine; conditions: RAW 264.7, 1 μM
How it was run: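 RAW 264.7 cells carried a GFP reporter containing two NF-κB binding sites from upstream of the Nfat5 gene. Cells were preincubated with test compound (1 μM) for 1 h, then stimulated for 20 h with either LPS (1 μg/ml) or NaCl (45 mM). GFP was measured by flow cytometry as % ΔMFI relative to untreated cells. Three independent experiments.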

[5] = Pharmacokinetic profile in rats; format: in vivo; conditions: rat
How it was run: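 Rats were dosed intravenously or orally and plasma concentration–time profiles were obtained. Half-life came from the oral profile. Oral bioavailability (F%) was calculated from oral versus intravenous exposure.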

[6] = test system: adjuvant-induced arthritis (AIA) in mice; test: Adjuvant-induced arthritis; format: in vivo
How it was run: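 AIA induced in 8-week-old C57BL/6 mice with 2 mg CFA given intradermally. Test compound was given at 3 mg/kg i.p. daily for 2 weeks, with PBS as vehicle. Ankle and footpad thickness were tracked over the 2 weeks (6 mice/group, mean ± SD). Joints were fixed in […] for 1 day and decalcified in 5% formic acid for 2 weeks. Sections were blocked with 10% goat serum, then stained overnight at 4 °C with anti-F4/80 (1/50), biotinylated anti-rabbit IgG, streptavidin-peroxidase and DAB.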

p38 MAPK = p38 MAPK activity; format: cell-based; conditions: RAW 264.7, LPS 1 µg/ml, KRN2 0.8 µM
NFAT5 [7] = test: High salt-induced NFAT5 and tonicity-inducible gene expression in RAW 264.7; format: cell-based, murine; conditions: for high salt-induced increase in NFAT5 mRNA and protein: RAW 264.7, NaCl 45 mM 12 h, KRN2 1 μM, SB203580 5 μM
[8] = target: NF-κB p65 binding to the Nfat5 promoter (Mus musculus, UniProt Q04207); test: ChIP assay; format: cell-based, murine; conditions: RAW 264.7, 1 μM, LPS 1 μg/ml 12 h
Chain of NF-κB p65 binding to the Nfat5 promoter (Q04207 whole entry): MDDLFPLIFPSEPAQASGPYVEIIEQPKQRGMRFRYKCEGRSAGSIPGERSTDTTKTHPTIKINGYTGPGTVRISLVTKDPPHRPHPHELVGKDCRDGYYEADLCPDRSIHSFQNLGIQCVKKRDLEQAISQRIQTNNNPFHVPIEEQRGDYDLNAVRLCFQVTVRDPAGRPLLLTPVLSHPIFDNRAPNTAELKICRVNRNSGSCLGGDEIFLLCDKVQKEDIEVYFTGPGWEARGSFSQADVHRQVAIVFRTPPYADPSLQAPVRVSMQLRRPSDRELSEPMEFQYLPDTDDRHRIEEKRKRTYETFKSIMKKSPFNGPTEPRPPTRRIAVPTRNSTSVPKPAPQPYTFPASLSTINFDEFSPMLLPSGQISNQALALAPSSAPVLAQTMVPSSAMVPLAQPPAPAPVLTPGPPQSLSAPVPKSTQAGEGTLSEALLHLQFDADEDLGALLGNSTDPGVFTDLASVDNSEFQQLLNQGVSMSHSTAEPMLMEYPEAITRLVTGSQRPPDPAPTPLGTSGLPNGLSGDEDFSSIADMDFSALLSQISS
How it was run: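 RAW 264.7 cells were pretreated with test compound (1 μM) for 1 h, then given LPS (1 μg/ml) for 12 h. Cells were fixed in 1% formaldehyde for 10 min at 37 °C, nuclei isolated and chromatin sonicated, with an input aliquot kept. Immunoprecipitation used anti-p65. DNA was extracted with phenol/chloroform, ethanol-precipitated and PCR-amplified with Nfat5 promoter primers; Nfat5 exon primers served as negative control. Three independent experiments.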

NF-κB p65 = test: p65 phosphorylation/translocation and IκB degradation; format: cell-based, murine; conditions: RAW 264.7, LPS 1 µg/ml
How it was run: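 RAW 264.7 cells were incubated in cytoplasmic lysis buffer for 15 min on ice and centrifuged; the supernatant was taken as the cytosolic fraction. The pellet was taken up in nuclear lysis buffer and spun for 20 min at 12,000 rpm. Fractions were run on SDS-PAGE, transferred to nitrocellulose and probed for p65, with NMP p84 and α-tubulin as fraction markers, using ECL detection. Whole-cell lysates were prepared in RIPA buffer for 15 min at 4 °C and protein measured by Bradford assay.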

NFAT1 = test: NFAT promoter reporter assay; format: cell-based, human; conditions: HEK293 cells stimulated with PMA, 1 μM
[9] = test system: murine peritoneal macrophages; test: High salt-stimulated murine peritoneal macrophages; format: cell-based; conditions: NaCl 45 mM 6 h, 0.8 μM
murine splenocytes = test: LPS-stimulated murine splenocytes; format: cell-based; conditions: total splenocytes of mice, LPS 1 μg/ml 24 h, 0.8 μM
[10] = test system: murine peritoneal macrophages; test: LPS-stimulated murine peritoneal macrophages; format: cell-based; conditions: 0.8 μM
splenocytes of CIA mice = test: LPS-stimulated splenocytes from treated CIA mice; format: in vivo; conditions: splenocytes of CIA mice treated orally, LPS 1 μg/ml 24 h
How it was run: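 CIA was induced in mice by CII/CFA immunization with a CII/IFA boost. Mice received oral test compound at 15 or 60 mg/kg on alternate days, or vehicle. Splenocytes from these mice were cultured with LPS (1 μg/ml) for 24 h.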

[11] = 3 mg/kg peritoneally, versus vehicle

SMILES: COc1ccc2cc3[n+](cc2c1OC)CCc1cc2c(cc1-3)OCO2 [Berberine, reference compound]
IC50 (NFAT5 [1]): 4000 nM

SMILES: C[S+]([O-])c1ccc(-c2nc(-c3ccncc3)c(-c3ccc(F)cc3)[nH]2)cc1 (stereo not drawn) [SB253580, reference compound]
high salt-induced increase in NFAT5 mRNA and protein (NFAT5 [7]): completely blocked

More lines, main results first:

CREB-dependent reporter (luciferase) activity (CREB): not suppressed
ELK-dependent reporter (luciferase) activity (ELK): not suppressed
NF-κB p65 binding to Nfat5 promoter 1 [4]: dose-dependently inhibited
plasma level after oral administration ([5]; oral administration): not detectable
recruitment of NF-κB p65 to the Nfat5 promoter region [8]: nearly completely eliminated
IC50 (NFAT5 [1]): 100 nM
SMILES: COc1ccc2c(Cc3ccccc3F)c3[n+](cc2c1OC)CCc1cc2c(cc1-3)OCO2.[Br-] [KRN2, 13-(2-Fluorobenzyl)-9,10-dimethoxy-5,6-dihydro-[1,3]dioxolo[4,5-g]isoquinolino[3,2-a]isoquinolin-7-ium bromide]
LPS-induced NFAT5 mRNA and protein expression (NFAT5 [2]; RAW 264.7, 0.8 μM, LPS 1 μg/ml): nearly completely blocked
translocation of NFAT5 into the nucleus (NFAT5 [2]; RAW 264.7, 0.8 μM, LPS 1 μg/ml 12 h): inhibited
LPS-stimulated increase in NFAT5 protein expression (NFAT5 [2]; RAW 264.7 macrophages, 0.5 μM, western blot): significantly suppressed
NO production (RAW 264.7 cells): dose-dependently lowered
arthritis severity ([3]; 3 mg/kg peritoneally every day for 3 weeks from day 21): significantly decreased
serum levels of anti-type II collagen antibody, IL-6, and TNF-α ([3]; 3 mg/kg peritoneally, day 40): significantly decreased
inflammatory cell infiltration, synovial hyperplasia, and joint destruction [3, 11]: limited degree
number of anti-F4/80+ macrophages in joints [3, 11]: significantly lower
CIA development ([3]; oral 3 mg/kg every other day for 3 weeks from day 21 (data not shown)): failed to suppress
ROS (ROS): neither ROS nor p38 MAPK activity was affected
mRNA and protein expression levels of IL-6, TNF-α, and GM-CSF (RAW 264.7 macrophages; RAW 264.7, 0.8 μM, LPS 1 μg/ml): significantly decreased
expression level of iNOS (RAW 264.7 macrophages; RAW 264.7, LPS 1 μg/ml 24 h, western blot): dose-dependently lowered
LPS-induced NFAT5 promoter activity (NFAT5 promoter; LPS 1 μg/ml 20 h): specifically repressed
high salt-induced NFAT5 promoter activity (NFAT5 promoter; NaCl 45 mM 20 h): failed to reduce
number of anti-F4/80+ cells infiltrated in joints ([6]; 3 mg/kg peritoneally): declined
paw swelling (ankle and footpad diameter) ([6]; 3 mg/kg peritoneally every day for 2 weeks, versus vehicle): significantly lower
inflammatory cell infiltration, synovial hyperplasia, and joint destruction (H&E) [6, 11]: lesser degrees
p38 MAPK activity (p38 MAPK): neither ROS nor p38 MAPK activity was affected
high salt-induced increase in NFAT5 mRNA and protein (NFAT5 [7]): did not repress
mRNA expression levels of Ar and Bgt (NFAT5 [7]; RAW 264.7 stimulated with high salt (NaCl 45 mM 12 h), 0.8 μM): had no effect
anti-NFAT5 activity relative to BBR (NFAT5 [1]; ratio of IC50 values, KRN2 versus BBR): 40 times
degradation of IκB (NF-κB p65): nor blocked
phosphorylation and translocation of p65 (NF-κB p65): neither influenced
NFAT1-dependent reporter activity (NFAT1): only slightly inhibited
high salt-induced increase in Nfat5 mRNA expression [9]: neither mitigated
iNOS, IL-6, and TNF-α expressions (murine splenocytes): decreases
LPS-stimulated increase in NFAT5 protein and mRNA [10]: mitigated
expression levels of Il6 and Tnf ([10]; LPS): decreased

half-life ([5]; plasma, po): > 8 h
IC50 (NFAT5 [1]): 750 nM
SMILES: COc1ccc2c(Cc3ccccc3F)c3n(c(=O)c2c1OC)CCc1cc2c(cc1-3)OCO2 [KRN5, 13-(2-Fluorobenzyl)-9,10-dimethoxy-5,6-dihydro-8H-[1,3]dioxolo[4,5-g]isoquinolino[3,2-a]isoquinolin-8-one]
efficacy in suppressing arthritis compared to methotrexate ([3]; oral 60 mg/kg, methotrexate 5 mg/kg orally twice a week): more potent
arthritis severity ([3]; oral 15 and 60 mg/kg every other day for 3 weeks from day 21): dose-dependently mitigated
serum anti-type II collagen IgG ([3]; oral, day 44): significantly decreased
side effects ([3]; oral, throughout the experiments (data not shown)): no side effects were noted
expressions of NFAT5, IL-6, MCP-1, and GM-CSF (RAW 264.7 macrophages; RAW 264.7, 1 μM, LPS 1 μg/ml 24 h): inhibited
NFAT5 expression in spleen cells stimulated by LPS (splenocytes of CIA mice): reduced

NF-κB p65 binding to Nfat5 promoter 1 [4]: did not affect it
SMILES: CC(C)C[C@@H](C=O)NC(=O)[C@H](CC(C)C)NC(=O)[C@H](CC(C)C)NC(=O)OCc1ccccc1 [MG132, reference compound] (Cbz-Leu-Leu-Leu-aldehyde)
